Where a SMILES comes first, the peptide text is derived from it. Bridges are numbered along the chain shown (N, C = ends).
Columns and labels:
CEM-SS = assay: Cytotoxicity against human CEM-SS cells by XTT assay; type: cell-based
[1] = system: Human immunodeficiency virus 1; assay: Antiviral activity against HIV1 RF infected in human CEM-SS cells assessed as inhibition of virus induced cytopathic effect by XTT assay; type: functional, organism-based; settings: Human immunodeficiency virus 1, RF
Procedure, shortened: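 HIV-1RF infection of CEM-SS, a human T-lymphoblastoid cell line, in vitro; inhibition of virus-induced cytopathic effects read out and reported as EC50 in µM.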

CC[C@H](C)[C@@H]1NC(=O)[C@H](C(C)C)NC(=O)[C@H](CCCNC(=N)N)NC(=O)[C@@H]2CSSC[C@@H]3NC(=O)[C@H]([C@@H](C)O)NC(=O)[C@@H]4CSSC[C@H](NC(=O)[C@H](Cc5ccccc5)NC(=O)[C@H]([C@@H](C)O)NC(=O)[C@@H]5CCCN5C(=O)[C@H](CC(=O)O)NC(=O)CNC(=O)[C@H](CC(N)=O)NC(=O)[C@H](CCCNC(=N)N)NC(=O)[C@H](CCCCN)NC(=O)[C@H](CSSC[C@H](NC(=O)[C@H](C(C)C)NC(=O)[C@@H]5CCCN5C1=O)C(=O)N[C@@H]([C@@H](C)O)C(=O)N[C@@H](Cc1ccc(O)cc1)C(=O)N[C@@H](CO)C(=O)N[C@@H](C)C(=O)N[C@@H](C)C(=O)N[C@@H](CC(C)C)C(=O)NCC(=O)N4)NC(=O)[C@H](CC(C)C)NC(=O)CNC(=O)[C@H](CC(=O)O)NC(=O)[C@H](CO)NC(=O)[C@H](CCCNC(=N)N)NC(=O)[C@H](CC(=O)O)NC(=O)[C@H](CC(=O)O)NC3=O)C(=O)NCC(=O)N[C@@H](CCC(=O)O)C(=O)N[C@@H]([C@@H](C)O)C(=O)N2 [PALICOUREIN] (cyclo(AALGCTCDDRSDGLCKRNGDPTFCGETCRVIPVCTYS); disulfide 5-24, 7-28, 15-34)
IC50 (CEM-SS): 1500 nM | EC50 [1]: 100 nM

From ChEMBL document CHEMBL1137803, “A novel anti-HIV macrocyclic peptide from Palicourea condensata” (J Nat Prod, 2001)
